# Measurements pooled from the literature.
# Each line is one published result; the experiments were not run side by side.
# EGFR del747-752/P753S: Epidermal growth factor receptor (EGFR, Homo sapiens, UniProt P00533, del747-752/P753S)
# EGFR T790M: Epidermal growth factor receptor (EGFR, Homo sapiens, UniProt P00533, T790M)
# EGFR del752-759: Epidermal growth factor receptor (EGFR, Homo sapiens, UniProt P00533, del752-759)
# EGFR G719C: Epidermal growth factor receptor (EGFR, Homo sapiens, UniProt P00533, G719C)
# EGFR L861Q: Epidermal growth factor receptor (EGFR, Homo sapiens, UniProt P00533, L861Q)
# EGFR del746-750: Epidermal growth factor receptor (EGFR, Homo sapiens, UniProt P00533, del746-750)
# EGFR L858R/T790M: Epidermal growth factor receptor (EGFR, Homo sapiens, UniProt P00533, L858R/T790M)
# EGFR L858R: Epidermal growth factor receptor (EGFR, Homo sapiens, UniProt P00533, L858R)
# EGFR: Epidermal growth factor receptor (EGFR, Homo sapiens, UniProt P00533)
# EGFR A750P/del747-749: Epidermal growth factor receptor (EGFR, Homo sapiens, UniProt P00533, A750P/del747-749)
Compound,target,test,conditions,remaining binding [%]
CNCc1ccccc1-c1csc([C@H](C)Nc2nc(C)nc3cc(OC)c(OC)cc23)c1,EGFR del747-752/P753S,"cell-free assay, competition with immobilised ligand",1 µM,100
CCN1CCN(Cc2ccc(C(=O)Nc3ccc(C)c(Oc4ccc5c(c4)CC(=O)N5)c3)cc2C(F)(F)F)CC1,EGFR T790M,"binding, competition with immobilised ligand",1 µM,83
COc1cnc(Nc2cccc(S(N)(=O)=O)c2)nc1N1CCN(c2ccccc2)C(=O)C1,EGFR del752-759,"binding, competition with immobilised ligand",1 µM,100
COc1ncc2cc3ccccc3nc2c1C#N,EGFR G719C,"cell-free assay, competition with immobilised ligand",5 µM,2.1
F[C@@H]1CCN(c2nccc(-c3cnn4ncccc34)n2)C1,EGFR L861Q,binding,1 µM,93
CNC(=O)c1ccc(Nc2ncc(C(F)(F)F)c(NCc3nccnc3N(C)S(C)(=O)=O)n2)cc1,EGFR L861Q,"cell-free assay, competition with immobilised ligand",0.1 µM,100
N[C@H]1CCN(c2nccc(-c3cnn4ncccc34)n2)C1,EGFR del746-750,binding,1 µM,98
O=C(NCCCN1CCOCC1)c1ccc(Nc2nccc(-c3cc4ccccc4s3)n2)cc1,EGFR del747-752/P753S,"binding, competition with immobilised ligand",1 µM,92
CN1CCN(c2ccc(Nc3nccc(-c4ccccc4)n3)cc2C(F)(F)F)CC1,EGFR L858R/T790M,binding,10 µM,93
C[C@@H]1CN(c2cc(-c3n[nH]c4ccc(OC5(C)CC5)cc34)ncn2)C[C@H](C)O1,EGFR L858R,"cell-free assay, competition with immobilised ligand",0.1 µM,82
C[C@@H]1CCN(c2nccc(-c3cnn4ncccc34)n2)C1,EGFR L861Q,binding,1 µM,92
COc1ccc2c(c1)O[C@H](c1ccc(OC)c(OC)c1)C[C@@H]2NC(=O)C1(c2ccc3c(c2)OC(F)(F)O3)CC1,EGFR L858R,"cell-free assay, competition with immobilised ligand",1 µM,100
O=C(Nc1c[nH]nc1C(=O)NC1CCNCC1)c1cc(F)cc(F)c1,EGFR,"binding, competition with immobilised ligand",1 µM,96
O=C(c1ccc(Nc2ncc(Cl)c(-c3ccc(Cl)s3)n2)cc1)N1CCC(N2CCCC2)CC1,EGFR A750P/del747-749,"binding, competition with immobilised ligand",1 µM,72
c1cncc(-c2cccc(Nc3nccc(NC4CCCCC4)n3)c2)c1,EGFR L858R,"binding, competition with immobilised ligand",10 µM,58
O=C(c1ccc(Nc2nccc(-c3cc4ccccc4s3)n2)cc1)N1CCC(N2CCCC2)CC1,EGFR G719C,"binding, competition with immobilised ligand",1 µM,93
O=C(NC1CCC1)c1ccc2nc(-c3cccc(NS(=O)(=O)NCCN4CCCCC4)c3)cn2c1,EGFR del747-752/P753S,"cell-free assay, competition with immobilised ligand",10 µM,100
CNC(=O)[C@@H]1CC[C@@H](n2c(-c3ccc4cnccc4c3)nc3ccc(C(=O)NCc4cccc(C(N)=O)c4)cc32)C1,EGFR del747-752/P753S,"binding, competition with immobilised ligand",1 µM,100
N#Cc1ccccc1CSc1nnc2c(n1)[nH]c1ccccc12,EGFR,"binding, competition with immobilised ligand",10 µM,100
Cc1cnn2ncc(-c3ccnc(N(C)C)n3)c2c1,EGFR G719C,binding,1 µM,100
O=C(c1ccc(Nc2ncc(Cl)c(-c3cc4ccccc4s3)n2)cc1)N1CCC(N2CCCC2)CC1,EGFR del747-752/P753S,"binding, competition with immobilised ligand",1 µM,79
CS(=O)(=O)NCC[C@H](NC(=O)c1cncc2c1cnn2-c1ccc(F)cc1)c1ccnc(S(C)(=O)=O)c1,EGFR L858R,"cell-free assay, competition with immobilised ligand",1 µM,83
Cc1c(-c2ccccc2)oc2c(C(=O)OCCN3CCCCC3)cccc2c1=O,EGFR,"cell-free assay, competition with immobilised ligand",10 µM,88
COc1ccnn2ncc(-c3ccnc(N(C)C)n3)c12,EGFR del752-759,binding,1 µM,86
CN1CCN(c2ccc(Nc3nccc(-c4cccc([N+](=O)[O-])c4)n3)cc2C(F)(F)F)CC1,"Epidermal growth factor receptor (EGFR, Homo sapiens, UniProt P00533, G719S)",binding,10 µM,98
CCC(=N\O)/C(C)=C/c1ccc(F)cc1,EGFR T790M,"cell-free assay, competition with immobilised ligand",1 µM,100
Nc1ncc2c(n1)-c1c([nH]c3ccc(C#CC4CC4)cc13)CCCC2,EGFR L858R/T790M,"binding, competition with immobilised ligand",1 µM,87
COc1cnc(Nc2cccc(S(N)(=O)=O)c2)nc1N1CCN(c2ccccc2)CC1,EGFR L861Q,"binding, competition with immobilised ligand",1 µM,100
CN(CCCC(F)(F)F)c1nccc(-c2cnn3ncccc23)n1,EGFR L858R/T790M,binding,1 µM,100
O=C(NCC1CCOCC1)c1n[nH]cc1NC(=O)c1c(F)cccc1F,EGFR del747-752/P753S,"binding, competition with immobilised ligand",1 µM,100
Cc1cnc(Nc2ccc(C(=O)N3CCC(N4CCCC4)CC3)cc2)nc1-c1cc2ccccc2s1,EGFR A750P/del747-749,"binding, competition with immobilised ligand",1 µM,72
CN(C)c1ncc(F)c(-c2cnn3ncccc23)n1,EGFR L861Q,binding,1 µM,100
Cc1nc(N2CC[C@@H](O)C2)ncc1-c1cc(C(F)(F)F)cc2[nH]ncc12,EGFR G719C,"cell-free assay, competition with immobilised ligand",1 µM,100
CN(C)c1nccc(-c2cnc3ncccn23)n1,EGFR del752-759,binding,1 µM,100
Cn1cc(Cl)c2c(Oc3c(F)cc(Nc4cc(Cl)nc(N)n4)cc3F)ccnc21,EGFR T790M,"cell-free assay, competition with immobilised ligand",0.1 µM,88
O=C(NCCCN1CCOCC1)c1ccc(Nc2ncc(Cl)c(-c3ccc(Cl)s3)n2)cc1,EGFR del746-750,"binding, competition with immobilised ligand",1 µM,92
